Calls of active or inactive are those of the source. The rule behind the calls is not given here.
Molecular target: T1, Substance-P receptor (Homo sapiens, UniProt P25103)
Experiment: Displacement of [3H]substance P from NK1 receptor in human astrocytoma cells
Format: cell-based
Summary of the method: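 Whole human astrocytoma cells; inhibition of [³H]-SP binding reported as a Ki in μM.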

T1 sequence (P25103 whole entry): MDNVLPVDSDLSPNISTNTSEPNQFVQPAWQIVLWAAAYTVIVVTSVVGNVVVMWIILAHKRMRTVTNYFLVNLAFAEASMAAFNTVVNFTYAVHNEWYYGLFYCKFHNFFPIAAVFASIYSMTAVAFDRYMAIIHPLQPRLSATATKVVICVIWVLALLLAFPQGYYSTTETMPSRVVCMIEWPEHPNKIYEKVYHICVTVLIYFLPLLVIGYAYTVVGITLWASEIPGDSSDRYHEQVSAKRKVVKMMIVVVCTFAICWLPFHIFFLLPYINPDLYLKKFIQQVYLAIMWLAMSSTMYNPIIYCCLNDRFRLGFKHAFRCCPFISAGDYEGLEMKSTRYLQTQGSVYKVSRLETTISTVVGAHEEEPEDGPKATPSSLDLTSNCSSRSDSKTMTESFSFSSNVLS

**Q.** How did the Ki turn out when `C=CC(C)(C)[C@@]12C[C@H]3C(=O)Nc4ccccc4C(=O)N3[C@@H]1N(C(C)=O)c1ccccc12` [ACYL ASZONALENIN] was run?
**A.** The Ki was 170 µM.

**Q.** How did the Ki turn out when `C[C@@]12NC(=O)[C@@H](C[C@@]13c1ccccc1N1C(=O)CN[C@@H]13)n1c2nc2ccccc2c1=O` [SPIROQUINAZOLINE] was run?
**A.** Its Ki is 95 µM.

Molecular target: T1, Substance-P receptor
Experiment: Displacement of [3H]substance P from NK1 receptor in human astrocytoma cells at 200 uM
Format: cell-based

**Q.** For `CC(C)[C@@H]1NC(=O)[C@H]2CCCN2C1=O`, which Activity is on record?
**A.** The Activity was “inactive”.

**Q.** `O=C1N[C@@H](Cc2ccc(O)cc2)C(=O)N2CCC[C@@H]12` was tested. Which Activity did it give?
**A.** The Activity was “inactive”.

**Q.** Which Activity does the source give for `CC(C)C[C@@H]1NC(=O)[C@@H]2CCCN2C1=O` here?
**A.** Its Activity is “inactive”.

**Q.** Which Activity does the source give for `O=C1N[C@@H](Cc2c[nH]c3ccccc23)C(=O)Nc2ccccc21` here?
**A.** The Activity was “inactive”.

**Q.** `O=C1N[C@@H](Cc2ccccc2)C(=O)N2CCC[C@H]12` was tested. Which Activity did it give?
**A.** The Activity was “inactive”.

**Q.** With `CC(C)[C@@H]1NC(=O)[C@@H]2CCCN2C1=O` as the compound, how does the Activity read?
**A.** Its Activity is “inactive”.

**Q.** Which Activity does the source give for `O=C1N[C@@H](Cc2ccc(O)cc2)C(=O)N2CCC[C@H]12` here?
**A.** Its Activity is “inactive”.

**Q.** `O=C1N[C@@H](Cc2ccccc2)C(=O)N2CCC[C@@H]12` was tested. Which Activity did it give?
**A.** The Activity was “inactive”.

**Q.** `C[C@H]1N[C@H]2N(C1=O)c1ccccc1[C@@]21C[C@@H]2C(=O)N[C@](C)(O1)c1nc3ccccc3c(=O)n12` was tested. Which Activity did it give?
**A.** The Activity was “inactive”.

**Q.** How did the Activity turn out when `O=C(N[C@H](CO)Cc1ccccc1)c1ccccc1` was run?
**A.** Its Activity is “inactive”.

Reference: ChEMBL document CHEMBL1149055, “Spiroquinazoline, a novel substance P inhibitor with a new carbon skeleton, isolated from Aspergillus flavipes” (J Nat Prod, 1994)
